A word on the GI50: it is the concentration giving 50% growth inhibition. Low values mean more potent growth inhibition, high ones less potent growth inhibition. As a reminder, the inhibition is the percentage by which the read-out fell short of the control. Low readings indicate a response near the control, high ones a response far below the control. For orientation: pIC50 means −log10 of the IC50, conventionally taken in molar units. The low end stands for a high IC50, the high end for a low IC50.

Data set [1] relates to THP-1. The experiment in a line: Cytotoxicity against human THP1 cells at 1 uM after 48 hrs by Alamar Blue assay. The class given is cell-based. To be noted: thp-1, 48 h. The gist of the method: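 THP-1 macrophages in complete RPMI-1640 (8 × 10^5 cells/ml) were added to an equal volume of compound, stated as 2 µM in complete medium with 1% DMSO. Triplicate wells were incubated 48 h at 37 °C in 5% CO2. AlamarBlue was then added for 3 h and fluorescence was read. Medium with and without DMSO served as 0% inhibition controls.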
For orientation: Resazurin is reduced to fluorescent resorufin, in cell work by metabolically active cells.

Data set [2] concerns Leishmania donovani. The experiment in a line: Antileishmanial activity against axenic Leishmania donovani amastigotes by Alamar Blue assay. The data set is classed as functional, organism-based. The gist of the method:
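Dose-response GI50 (50% growth inhibition) was run on axenic L. donovani amastigotes (5.0 × 10^5 cells/ml) mixed 1:1 with compound at twice the final concentration in amastigote medium with 1% DMSO. Incubation was 24 h at 37 °C in 5% CO2, plus 24 h with alamarBlue, then fluorescence at 544/590 nm. Medium ± DMSO was taken as 0% inhibition. Triplicate wells were used, with duplicate or single experiments ± standard error.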

For data set [3], the system named is Leishmania donovani. The experiment in a line: Antileishmanial activity against axenic Leishmania donovani amastigotes at 15 uM by Alamar Blue assay. The class given is functional. In outline: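 L. donovani axenic amastigotes (5.0 × 10^5 cells/ml) were added to an equal volume of compound made up at twice the final concentration in complete amastigote medium with 1% DMSO, giving a 15 µM single-concentration screen. Plates were incubated 24 h at 37 °C in 5% CO2, then alamarBlue was added for 24 h more. Fluorescence was read at ex 544 nm, em 590 nm. Medium ± DMSO served as 0% inhibition, with triplicate wells.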

The subject of data set [4] is Leishmania donovani. Briefly: Antileishmanial activity against axenic Leishmania donovani amastigotes at 1 uM by Alamar Blue assay. The data set is classed as functional.

SMILES strings stand for the structures. pIC50: −log10 of the molar value. Some results are limits rather than exact numbers.

`O=C(/C=C/c1ccc(NC(=O)c2ccccc2)cc1)c1ccccc1` came in with an Activity in data set [1] of 37%. This molecule also returned a GI50 in data set [2] of 7.6 µM. The inhibition at 15 µM in data set [3] was 91.6%.

Regarding `O=C(Nc1ccc(/C=C/C(=O)c2cccs2)cc1)c1ccccc1`, in data set [1], the Activity worked out at 6%. This molecule displayed a GI50 in data set [2] of 5.5 µM. The molecule further yielded an inhibition at 15 µM in data set [3] of 95.3%.

Turning to `COc1ccc(C(=O)/C=C/c2ccc(NC(=O)c3ccccc3)cc2)cc1`, the inhibition at 15 µM in data set [3] came out at 2.1%.

In data set [3], `COc1ccc(C(=O)/C=C/c2ccc(NC(C)=O)cc2)cc1` showed an inhibition at 15 µM of 54.7%.

`C[C@@H]1[C@H](O)[C@@H](C)/C=C/C=C/C=C/C=C/C=C/C=C/C=C/[C@H](O[C@@H]2O[C@H](C)[C@@H](O)[C@H](N)[C@@H]2O)C[C@@H]2O[C@](O)(C[C@@H](O)C[C@@H](O)[C@H](O)CC[C@@H](O)C[C@@H](O)CC(=O)O[C@H]1C)C[C@H](O)[C@H]2C(=O)O` [AMPHOTERICIN B] came in with an inhibition at 1 µM in data set [4] of more than 90%. At 15 µM the inhibition in data set [3] was 99%.

Turning to `O=C(Nc1ccc(/C=C/C(=O)c2ccco2)cc1)c1ccccc1`, in data set [1], the Activity came out at 0%. In data set [2], this molecule registered a GI50 of 6 µM. The inhibition at 15 µM in data set [3] is 92.4%.

In the case of `O=C(/C=C/c1ccc(NC(=O)c2ccccc2)cc1)c1ccc(Cl)cc1`, testing at 15 µM in data set [3] gave an inhibition of 59.8%.

In data set [1], `CC(=O)c1ccc(/C=C/C(=O)c2ccccc2)cc1` returned an Activity of 45.7%. Growth in data set [2] was halved (GI50) at 5.6 µM. Besides, in data set [3], the inhibition at 15 µM was determined as 93.6%.

Take `COc1ccc(C(=O)/C=C/c2cccc3ccccc23)cc1`: the pIC50 in data set [2] (in the assay text read “by tetrazolium dye-based assay” for “by Alamar Blue assay”) is less than 3.70. The same molecule registered an inhibition at 15 µM in data set [3] of 51%.

As to `O=C(/C=C/c1ccc(NC(=O)c2ccccc2)cc1)c1cccnc1`, the Activity in data set [1] stood at 0%. Further, it took 2.5 µM to inhibit growth in data set [2] by half (GI50). Further, testing at 15 µM in data set [3] gave an inhibition of 98.7%.

In data set [3], `COc1ccc(C(=O)/C=C/c2ccc(Oc3ccccc3)nc2)cc1` gave an inhibition at 15 µM of 42%.

`O=C(/C=C/c1ccc(Oc2ccccc2)nc1)c1ccccc1` gave an inhibition at 15 µM in data set [3] of 63.7%.

The record behind these values is ChEMBL document CHEMBL1141523, “A new Heck reaction modification using ketone Mannich bases as enone precursors: parallel synthesis of anti-leishmanial chalcones” (Bioorg Med Chem Lett, 2008).
